Columns and labels:
[1] = biological target: T1, Progesterone receptor (Oryctolagus cuniculus) (UniProt P06186); assay: Relative binding to progesterone receptor compared to progesterone
T1 sequence (whole entry): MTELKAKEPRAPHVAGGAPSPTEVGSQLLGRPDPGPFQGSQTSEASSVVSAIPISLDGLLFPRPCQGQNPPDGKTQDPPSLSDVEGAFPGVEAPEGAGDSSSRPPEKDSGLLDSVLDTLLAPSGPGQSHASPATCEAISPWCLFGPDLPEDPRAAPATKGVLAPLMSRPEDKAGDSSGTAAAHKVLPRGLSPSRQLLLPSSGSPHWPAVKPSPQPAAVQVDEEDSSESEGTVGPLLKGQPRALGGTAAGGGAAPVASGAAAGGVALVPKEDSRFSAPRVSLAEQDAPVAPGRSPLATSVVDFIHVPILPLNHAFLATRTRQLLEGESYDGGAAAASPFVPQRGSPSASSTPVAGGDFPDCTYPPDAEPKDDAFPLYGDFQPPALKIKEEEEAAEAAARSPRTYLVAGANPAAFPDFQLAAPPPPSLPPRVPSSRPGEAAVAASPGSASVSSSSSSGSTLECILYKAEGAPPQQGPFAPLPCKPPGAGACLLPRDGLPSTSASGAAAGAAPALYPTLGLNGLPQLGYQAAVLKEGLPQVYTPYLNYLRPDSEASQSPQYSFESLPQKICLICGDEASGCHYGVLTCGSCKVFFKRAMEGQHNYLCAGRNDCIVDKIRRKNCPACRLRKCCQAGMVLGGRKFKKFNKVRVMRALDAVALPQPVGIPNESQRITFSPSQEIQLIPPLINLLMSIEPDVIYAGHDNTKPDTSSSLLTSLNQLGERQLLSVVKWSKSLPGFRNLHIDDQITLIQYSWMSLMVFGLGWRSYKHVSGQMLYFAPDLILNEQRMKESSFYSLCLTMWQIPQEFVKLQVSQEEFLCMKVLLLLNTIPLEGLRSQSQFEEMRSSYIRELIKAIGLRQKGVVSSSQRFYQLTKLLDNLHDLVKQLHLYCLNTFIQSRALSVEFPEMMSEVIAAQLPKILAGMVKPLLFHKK
Procedure, shortened: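 Competitive binding to progesterone receptor from rabbit uterus using tritiated progesterone as ligand. Competition factor is the multiple of the concentration needed to give displacement equivalent to the standard; a high factor means weak binding.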

[2] = biological target: T1, Progesterone receptor (Oryctolagus cuniculus); assay: Progestational activity by Clauberg test in rabbits as McPhail index after 3 mg subcutaneous dose; format: functional
Procedure, shortened: (§1)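 Castrated infantile female New Zealand rabbits (800–1000 g) were primed with estradiol 0.5 μg sc daily for 6 days. They then received compound over 5 days (total 3–100 mg sc or 30–300 mg po).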

[3] = biological target: T2, Mineralocorticoid receptor (Rattus norvegicus) (UniProt P22199); assay: Antialdosterone activity in rats administered orally compared to Spironolactone(100)
T2 sequence (whole entry): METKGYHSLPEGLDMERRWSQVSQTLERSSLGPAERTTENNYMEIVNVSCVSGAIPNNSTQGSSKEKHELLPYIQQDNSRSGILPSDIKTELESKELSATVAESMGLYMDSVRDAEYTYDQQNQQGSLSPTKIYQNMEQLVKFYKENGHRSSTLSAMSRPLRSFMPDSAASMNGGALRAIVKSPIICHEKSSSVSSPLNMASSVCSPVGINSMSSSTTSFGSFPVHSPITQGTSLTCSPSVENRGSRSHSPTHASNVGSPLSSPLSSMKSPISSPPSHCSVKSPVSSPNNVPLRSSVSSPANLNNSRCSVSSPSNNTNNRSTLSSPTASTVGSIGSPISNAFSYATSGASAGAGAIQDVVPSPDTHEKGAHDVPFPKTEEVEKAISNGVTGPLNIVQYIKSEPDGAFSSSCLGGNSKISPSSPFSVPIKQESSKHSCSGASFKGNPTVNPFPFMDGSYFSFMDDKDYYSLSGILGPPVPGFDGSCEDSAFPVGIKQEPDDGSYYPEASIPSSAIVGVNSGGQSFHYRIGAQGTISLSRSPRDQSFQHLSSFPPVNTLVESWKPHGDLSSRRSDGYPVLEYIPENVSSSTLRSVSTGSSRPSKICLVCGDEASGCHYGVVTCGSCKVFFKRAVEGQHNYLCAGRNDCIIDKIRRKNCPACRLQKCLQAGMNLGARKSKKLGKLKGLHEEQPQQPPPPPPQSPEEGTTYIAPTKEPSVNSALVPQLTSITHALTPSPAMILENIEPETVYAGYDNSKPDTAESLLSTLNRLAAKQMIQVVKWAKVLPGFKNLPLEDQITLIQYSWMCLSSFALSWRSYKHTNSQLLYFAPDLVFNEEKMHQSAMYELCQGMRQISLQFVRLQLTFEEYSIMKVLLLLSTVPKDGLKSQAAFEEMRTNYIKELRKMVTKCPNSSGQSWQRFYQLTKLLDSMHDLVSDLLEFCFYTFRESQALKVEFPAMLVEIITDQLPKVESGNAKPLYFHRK

[4] = biological target: T1, Progesterone receptor (Oryctolagus cuniculus); assay: Progestational activity by Clauberg test in rabbits as McPhail index after 100 mg subcutaneous dose; format: functional; procedure, shortened: as §1
[5] = biological target: T1, Progesterone receptor (Oryctolagus cuniculus); assay: Progestational activity by Clauberg test in rabbits as McPhail index after 10 mg subcutaneous dose; format: functional; procedure, shortened: as §1
[6] = biological target: T1, Progesterone receptor (Oryctolagus cuniculus); assay: Progestational activity by Clauberg test in rabbits as McPhail index after 30 mg subcutaneous dose; format: functional; procedure, shortened: as §1
[7] = biological target: T3, Androgen receptor (Rattus norvegicus) (UniProt P15207); assay: Antiandrogenic activity as prostate weight after subcutaneous administration compared to Spironolactone; format: functional, organism-based; details: Prostate gland
T3 sequence (whole entry): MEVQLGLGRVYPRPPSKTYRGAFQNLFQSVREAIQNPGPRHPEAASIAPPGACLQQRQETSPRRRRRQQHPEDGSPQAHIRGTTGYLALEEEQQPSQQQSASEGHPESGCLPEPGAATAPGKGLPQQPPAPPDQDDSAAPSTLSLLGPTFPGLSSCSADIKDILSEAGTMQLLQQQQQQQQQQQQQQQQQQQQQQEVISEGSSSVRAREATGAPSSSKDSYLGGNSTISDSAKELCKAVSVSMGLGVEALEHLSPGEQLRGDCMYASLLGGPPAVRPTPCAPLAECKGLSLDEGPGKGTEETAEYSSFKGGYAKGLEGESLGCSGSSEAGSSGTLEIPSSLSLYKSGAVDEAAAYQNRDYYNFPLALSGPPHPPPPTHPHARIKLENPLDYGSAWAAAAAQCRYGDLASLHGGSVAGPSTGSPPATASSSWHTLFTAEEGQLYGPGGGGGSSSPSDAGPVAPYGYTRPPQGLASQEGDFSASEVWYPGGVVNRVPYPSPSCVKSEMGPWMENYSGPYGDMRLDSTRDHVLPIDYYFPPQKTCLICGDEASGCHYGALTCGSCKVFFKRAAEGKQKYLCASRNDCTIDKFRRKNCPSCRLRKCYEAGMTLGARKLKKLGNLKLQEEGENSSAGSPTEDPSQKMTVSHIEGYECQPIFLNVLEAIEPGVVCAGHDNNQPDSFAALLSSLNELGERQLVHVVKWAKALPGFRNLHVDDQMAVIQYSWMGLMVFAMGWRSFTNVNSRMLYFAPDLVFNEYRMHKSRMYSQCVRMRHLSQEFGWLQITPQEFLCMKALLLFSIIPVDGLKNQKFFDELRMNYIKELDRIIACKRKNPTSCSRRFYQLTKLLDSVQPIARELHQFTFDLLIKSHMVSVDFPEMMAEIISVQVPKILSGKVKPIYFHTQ
Procedure, shortened: (§2)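 Castrated male Wistar SPF rats (~100 g) were dosed once daily for 12 days, sc at 1–16 mg/rat or po at 1–100 mg/rat, each with testosterone propionate 0.1 mg/rat sc; controls got Tp alone. On day 13, fresh seminal vesicle and ventral prostate weights were taken as % of Tp control. Relative potency came from regression/covariance analysis.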

[8] = biological target: T3, Androgen receptor (Rattus norvegicus); assay: Antiandrogenic activity as seminal vesicle weight after subcutaneous administration compared to Spironolactone; format: functional, organism-based; procedure, shortened: as §2
Rattus norvegicus [9] = species: Rattus norvegicus; assay: Ovulation inhibitory activity in rats after 40 mg peroral dose
Rattus norvegicus [10] = species: Rattus norvegicus; assay: Ovulation inhibitory activity in rats after 100 mg peroral dose
Rattus norvegicus [11] = species: Rattus norvegicus; assay: Ovulation inhibitory activity in rats after 30 mg peroral dose
[12] = biological target: T1, Progesterone receptor (Oryctolagus cuniculus); assay: Progestational activity by Clauberg test in rabbits as McPhail index after 100 mg peroral dose; format: functional; procedure, shortened: as §1
[13] = biological target: T1, Progesterone receptor (Oryctolagus cuniculus); assay: Progestational activity by Clauberg test in rabbits as McPhail index after 300 mg peroral dose; format: functional; procedure, shortened: as §1
[14] = biological target: T1, Progesterone receptor (Oryctolagus cuniculus); assay: Progestational activity by Clauberg test in rabbits as McPhail index after 30 mg peroral dose; format: functional; procedure, shortened: as §1
[15] = biological target: T3, Androgen receptor (Rattus norvegicus); assay: Antiandrogenic activity after peroral administration as relative potency compared to Spironolactone; format: functional, organism-based; procedure, shortened: as §2

SMILES	Ratio [1]	Relative potency [3]	McPhail index [4]	McPhail index [5]	McPhail index [6]	also measured
CC(=O)S[C@@H]1CC2=CC(=O)CCC2(C)C2CCC3(C)C(C21)[C@@H]1C[C@@H]1[C@@]31CCC(=O)O1 (stereo partly drawn)	14	186				McPhail index [2]: 1.6
CC(=O)S[C@@H]1CC2=CC(=O)[C@@H]3C[C@@H]3C2(C)C2CCC3(C)C(C21)[C@H]1C[C@H]1[C@@]31CCC(=O)O1 (stereo partly drawn)	19	281	3.1	2.4	3	Relative potency [7]: 2.4; Relative potency [8]: 1
CC(=O)S[C@@H]1CC2=CC(=O)CC[C@]2(C)[C@H]2CC[C@@]3(C)[C@@H](CC[C@@]34CCC(=O)O4)[C@H]12 [SPIRONOLACTONE]						Inhibition (Rattus norvegicus [9]): 16%; Inhibition (Rattus norvegicus [10]): 20%
CC(=O)S[C@@H]1CC2=CC(=O)C=C[C@]2(C)[C@H]2CC[C@@]3(C)[C@@H]([C@@H]4C[C@@H]4[C@@]34CCC(=O)O4)[C@H]12 (stereo in doubt) [MESPIRENONE]						Inhibition (Rattus norvegicus [11]): 0%; Inhibition (Rattus norvegicus [10]): 20%
CC(=O)S[C@@H]1CC2=CC(=O)C=C[C@]2(C)[C@H]2CC[C@@]3(C)[C@@H]([C@@H]4C[C@@H]4[C@@]34CCC(=O)O4)[C@H]12 (stereo in doubt; 14)	76	115				

Now from value to compound, other results behind:

Ratio [1]	Relative potency [3]	McPhail index [4]	McPhail index [5]	McPhail index [6]	SMILES	also measured
18	282	3.1	2.6	3.1	CC(=O)S[C@@H]1CC2=CC(=O)CCC2(C)C2CCC3(C)C(C21)[C@H]1C[C@H]1[C@@]31CCC(=O)O1 (stereo partly drawn)	
7.8	228	3.4	1	1.6	CC(=O)S[C@@H]1CC2=CC(=O)[C@@H]3C[C@@H]3C2(C)C2CCC3(C)C(C21)[C@@H]1C[C@@H]1[C@@]31CCC(=O)O1 (stereo partly drawn)	Inhibition (Rattus norvegicus [9]): 100%
33	333	2.6	1.2	1.7	CC(=O)S[C@@H]1CC2=CC(=O)C=C[C@]2(C)[C@H]2CC[C@@]3(C)[C@@H]([C@@H]4C[C@@H]4[C@@]34CCC(=O)O4)[C@H]12 (stereo in doubt)	McPhail index [12]: 1.6; McPhail index [13]: 2.8; McPhail index [14]: 1; Relative potency [7]: 0.4; Relative potency [8]: 0.2; Relative potency [15]: < 0.1

From ChEMBL document CHEMBL1123807, “Aldosterone antagonists. 2. New 7 alpha-(acetylthio)-15,16-methylene spirolactones” (1987)
